Bioassay records as filed in PubChem BioAssay.
PTEN del growth: growth suppression of PTEN-null HCT116, primary screen, cell-based, CellTiter-Glo; HCT116 PTEN-null viability, 60 h; hits give low values; viability, % at 10 µM; 140,000 tested, 1.2% active; AID 827, 2007;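 active = viability at or below a set limit, 4 SD under the median of all tested compounds, cut at about 3.7% in these data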;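 also: PTEN knockout HCT116 line with beta catenin targeted HCT116 as companion control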
H69AR growth 86K: proliferation blockers of H69AR lung cancer cells, primary screen, cell-based, human, 86K library; H69AR lung tumor viability, ATP luminescence, 72 h; hits give low values; viability, % at 10 µM; 85,000 tested, 6% active;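 active = viability at or below 40%; inactive = viability above 40%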;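 also: multidrug resistant small cell line overexpressing MRP-1 efflux transporter; 100% = mean luminescence of untreated control wells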
Lung fibro prol: antiproliferative effect on LL 47 fibroblasts – human, LL 47 cells, CellTiter-Glo luminescence, primary screen. LL 47 human lung fibroblast viability, ATP luminescence; hits give low values. viability, % at 10 µM. 85,000 tested, 1.1% active. AID 719, 2007;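 active = viability at or below 50% in the single dose screen; inactive = viability above 50%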;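 also: compound exposure lasted 72 h before the ATP readout; 100% = median luminescence of untreated cell-only wells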
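Test system: LL 47 human lung fibroblasts / Incubation: 72 h compound exposure at 37 °C after overnight plating / Technique: luminescent ATP detection, CellTiter-Glo / Compound dosing: 0.1% DMSO in all compound wells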
HUVEC prolif 384: inhibitors of HUVEC proliferation, primary screen, cell-based, 384-well | viability, % at 10 µM (by protocol) | 86,000 tested, 1.1% active | AID 648, 2007 | CellTiter-Glo luminescence, 72 h; hits give low values;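 active = viability at or below 30%; inactive = viability above 30%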;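 also: 100% = median luminescence of DMSO-only cell control wells on each plate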
bCat KO growth: primary screen for growth suppressors in beta-catenin knockout HCT116 cells (colon tumor, human) | viability, % at 10 µM | 140,000 tested, 1.5% active | HCT116 beta-catenin knockout viability, CellTiter-Glo, 60 h; hits give low values | AID 818, 2007;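 active = viability at or under a set limit, the compound median less 4 SD, cut at about 6% in these data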;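 also: 0% = Hyamine 1622 control at 20 µM and 100% = untreated cell control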
Active calls of the source: *. This excerpt belongs to a sample that is enriched for hits.

COC(=O)NC(=S)N1CCOCC1 was read as PTEN del growth 95 and bCat KO growth 92.
For Cc1ccc(-c2noc(CCC(=O)NCCCN3CCN(c4ccc(F)cc4)CC3)n2)cc1 the results were PTEN del growth 9, H69AR growth 86K 27*, Lung fibro prol 58, HUVEC prolif 384 75 and bCat KO growth 12.
Cc1ccc(NC(=O)c2ccc3c(c2)OCCO3)cc1 was read as PTEN del growth 69, H69AR growth 86K 83, Lung fibro prol 88, HUVEC prolif 384 77 and bCat KO growth 63.
CCOC(=O)c1ccccc1NS(=O)(=O)c1ccc(C)cc1 was read as PTEN del growth 21, H69AR growth 86K 11*, Lung fibro prol 88, HUVEC prolif 384 74 and bCat KO growth 23.
Screening O=C(Nc1ccc(-c2noc(-c3cccs3)n2)cc1)c1cccnc1 returned PTEN del growth 73, H69AR growth 86K 10*, Lung fibro prol 101, HUVEC prolif 384 52 and bCat KO growth 78.
`Cc1cccc(/C=N/NC(=O)C2CCCNC2=O)c1` (centres undefined) gave PTEN del growth 92 and bCat KO growth 84.
`O=c1ccc2cc3c([nH]c4ccc(Br)cc43)oc-2c1O` gave PTEN del growth 100, H69AR growth 86K 23*, Lung fibro prol 87, HUVEC prolif 384 101 and bCat KO growth 98.
CCOC(=O)c1[nH]c(C)c(C(=O)NCc2ccc(C)cc2)c1C was read as PTEN del growth 68, H69AR growth 86K 91, Lung fibro prol 97, HUVEC prolif 384 59 and bCat KO growth 91.
`CCN1CCN(c2cc(C)c3cc(NC(=O)c4cncc(Br)c4)ccc3n2)CC1` gave PTEN del growth 1.2*, H69AR growth 86K 42, Lung fibro prol 53, HUVEC prolif 384 23* and bCat KO growth 1.0*.
`Cc1ccc(N2CC(C(=O)Nc3nccs3)CC2=O)cc1Cl` (centres undefined) gave PTEN del growth 51, H69AR growth 86K 87, Lung fibro prol 29*, HUVEC prolif 384 17* and bCat KO growth 62.
Screening O=C(COC(=O)c1cc(-c2cccs2)nn1-c1ccccc1)Nc1ccc(F)c([N+](=O)[O-])c1 returned PTEN del growth 96 and bCat KO growth 81.
Screening Cn1c(=O)oc2cc(S(=O)(=O)N3CCCc4ccccc43)ccc21 returned PTEN del growth 15, H69AR growth 86K 23*, Lung fibro prol 50, HUVEC prolif 384 48 and bCat KO growth 15.
O=C(Nc1nccs1)c1ccc2c(=O)n3c(nc2c1)CCCCC3 was read as PTEN del growth 94 and bCat KO growth 92.
CC(Sc1nc(N(C)C)nc(N2CCOCC2)n1)C(=O)Nc1ccccc1 (centres undefined) was read as PTEN del growth 95, H69AR growth 86K 31*, Lung fibro prol 94, HUVEC prolif 384 102 and bCat KO growth 109.
For COC1(OC)N=C(N)C2(C#N)C(c3ccc4c(c3)OCO4)C12C#N (centres undefined) the results were PTEN del growth 116, H69AR growth 86K 33*, Lung fibro prol 87, HUVEC prolif 384 84 and bCat KO growth 87.
Screening CC(C)c1ccc(NC(=O)N(CCc2nc3ccccc3[nH]2)C2CCCC2)cc1 returned PTEN del growth 61, H69AR growth 86K 32*, Lung fibro prol 81, HUVEC prolif 384 44 and bCat KO growth 54.
`Cc1cc(C)c(NC(=S)NC(NC(=O)c2ccccc2)C(Cl)(Cl)Cl)c(C)c1` (centres undefined) gave PTEN del growth 4 and bCat KO growth 7.
Screening Cc1cc(SCC(=O)c2cccs2)n2nc(C)c(-c3ccc(Cl)cc3)c2n1 returned PTEN del growth 64 and bCat KO growth 69.
O=C(N/N=C/c1ccc(Br)cc1)c1ccc(Br)o1 was read as PTEN del growth 92 and bCat KO growth 100.
`c1ccc2c(c1)ncn2-c1ncnc2sc3c(c12)CCCC3` gave PTEN del growth 106, H69AR growth 86K 80, Lung fibro prol 93, HUVEC prolif 384 87 and bCat KO growth 107.
Screening O=C(CNC(=O)c1ccc2ccccc2c1)OCC(=O)N1CCN(S(=O)(=O)c2ccc3ccccc3c2)CC1 returned PTEN del growth 88 and bCat KO growth 83.
Screening Cc1ccc(C2=Nc3ccccc3N(C(=O)c3ccccc3)C(C)C2)cc1 (centres undefined) returned PTEN del growth 87 and bCat KO growth 89.
For CNC(=O)c1ccc(-c2sc3nc(N4CCOCC4)c4c(c3c2N)CC(C)(C)OC4)o1 the results were PTEN del growth 80, H69AR growth 86K 47, Lung fibro prol 93, HUVEC prolif 384 72 and bCat KO growth 84.
`CCOc1ccc(NCc2nnc(SCc3ccc(Cl)cc3)n2-c2ccccc2)cc1` gave PTEN del growth 76 and bCat KO growth 76.
`COc1ccc(S(=O)NC2CCCCC2)c(OC)c1C` (centres undefined) gave PTEN del growth 93, H69AR growth 86K 85, Lung fibro prol 102, HUVEC prolif 384 95 and bCat KO growth 99.
`COc1ccc([N+](=O)[O-])cc1NC(=O)c1ccc(C)o1` gave PTEN del growth 92 and bCat KO growth 89.
`O=C(Nc1ccc2nn(-c3ccccc3)nc2c1)c1ccco1` gave PTEN del growth 97, H69AR growth 86K 89, Lung fibro prol 90, HUVEC prolif 384 91 and bCat KO growth 94.
For COc1cccc(-c2cc(C(=O)Nc3cccnc3)no2)c1 the results were PTEN del growth 88, H69AR growth 86K 96, Lung fibro prol 85, HUVEC prolif 384 57 and bCat KO growth 78.
CCCC(O)(c1ccc(Cl)cc1)C(CN1CCOCC1)c1ccccc1 (centres undefined) was read as PTEN del growth 55, H69AR growth 86K 40*, Lung fibro prol 96, HUVEC prolif 384 106 and bCat KO growth 51.
`CC1=CC(C)(C)Nc2ccc(OC(=O)c3cccnc3)cc21` gave PTEN del growth 1.1*, H69AR growth 86K 2.6*, Lung fibro prol 23*, HUVEC prolif 384 53 and bCat KO growth 0.7*.
C=C(C)COc1ccc2c(CC)cc(=O)oc2c1C was read as PTEN del growth 92 and bCat KO growth 87.
For Cc1ccc2nc(N(CCN(C)C)C(=O)/C=C/c3cccs3)sc2c1 the results were PTEN del growth 80 and bCat KO growth 78.
Screening Nc1ccccc1C(=O)N/N=C1\C2CN3CCN(C2)CC1(c1ccccc1)C3 returned PTEN del growth 87 and bCat KO growth 96.
Oc1ccc2n[nH]nc2c1 was read as PTEN del growth 106 and bCat KO growth 94.
Screening Cc1cccc(OCc2nc(-c3ccccn3)n[nH]2)c1 returned PTEN del growth 36, H69AR growth 86K 34*, Lung fibro prol 100, HUVEC prolif 384 78 and bCat KO growth 25.
Screening CCOc1ccccc1-c1cc(-c2ccc(OC)cc2)nc2c1c(=O)n(C)c(=O)n2C returned H69AR growth 86K 21*, Lung fibro prol 94 and HUVEC prolif 384 84.
